Assay results: ChEMBL document CHEMBL1148731, “An integrated computational approach to the phenomenon of potent and selective inhibition of aurora kinases B and C by a series of 7-substituted indirubins” (J Med Chem, 2007)

Experiments:
[1] = molecular target: Aurora kinase B (Homo sapiens, UniProt Q96GD4); experiment: Inhibition of human recombinant aurora B kinase
Method in brief: (§1)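 Recombinant human Aurora kinase (A, B or C); myelin basic protein substrate (1 mg/mL) with 15 µM [γ-33P]ATP in buffer C (25 mM Mops pH 7.2, 60 mM β-glycerophosphate, 15 mM p-nitrophenylphosphate, 5 mM EGTA, 15 mM MgCl2, 1 mM DTT, 1 mM vanadate, 1 mM phenylphosphate), 30 min at 30 °C. Stopped by spotting on P81 paper, washed in 1% phosphoric acid, scintillation counted. IC50 from dose-response curves over various concentrations.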

[2] = molecular target: T1, Aurora kinase A (Homo sapiens, UniProt O14965); experiment: Inhibition of human recombinant aurora A kinase
T1 sequence (O14965 whole entry): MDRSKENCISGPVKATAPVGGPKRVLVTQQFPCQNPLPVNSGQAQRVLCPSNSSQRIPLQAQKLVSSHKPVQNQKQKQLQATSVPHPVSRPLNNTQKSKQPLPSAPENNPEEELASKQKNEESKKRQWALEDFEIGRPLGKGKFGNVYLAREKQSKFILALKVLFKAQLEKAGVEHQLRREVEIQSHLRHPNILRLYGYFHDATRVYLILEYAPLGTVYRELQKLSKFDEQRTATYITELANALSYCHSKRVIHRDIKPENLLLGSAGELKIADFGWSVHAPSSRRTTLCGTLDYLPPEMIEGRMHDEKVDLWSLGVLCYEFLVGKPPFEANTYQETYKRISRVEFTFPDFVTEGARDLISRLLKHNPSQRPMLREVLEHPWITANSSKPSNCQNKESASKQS

[3] = molecular target: T2, Aurora kinase C (Homo sapiens, UniProt Q9UQB9); experiment: Inhibition of human recombinant aurora C kinase; method in brief: as §1
T2 sequence (Q9UQB9 whole entry): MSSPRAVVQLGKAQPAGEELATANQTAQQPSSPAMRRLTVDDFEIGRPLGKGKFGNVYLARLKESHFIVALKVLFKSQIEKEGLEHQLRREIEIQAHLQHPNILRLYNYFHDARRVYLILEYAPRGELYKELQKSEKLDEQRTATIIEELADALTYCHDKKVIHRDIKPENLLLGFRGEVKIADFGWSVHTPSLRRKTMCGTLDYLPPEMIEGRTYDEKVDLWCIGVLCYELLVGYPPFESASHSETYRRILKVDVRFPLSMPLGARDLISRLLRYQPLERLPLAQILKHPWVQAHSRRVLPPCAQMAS

Sequence of Aurora kinase B (Q96GD4 whole entry): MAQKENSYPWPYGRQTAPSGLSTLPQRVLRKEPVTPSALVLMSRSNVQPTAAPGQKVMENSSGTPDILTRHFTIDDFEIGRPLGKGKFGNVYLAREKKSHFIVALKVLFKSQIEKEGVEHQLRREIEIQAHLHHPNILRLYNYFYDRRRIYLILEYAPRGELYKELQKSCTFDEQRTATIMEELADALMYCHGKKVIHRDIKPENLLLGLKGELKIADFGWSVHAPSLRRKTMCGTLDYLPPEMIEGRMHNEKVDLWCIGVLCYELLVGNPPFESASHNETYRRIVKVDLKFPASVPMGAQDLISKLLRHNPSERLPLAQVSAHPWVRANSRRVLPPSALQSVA

Row | IC50 [1] [µM] | IC50 [2] [µM] | IC50 [3] [nM] | SMILES
1 | 10 | > 100 | 600 | O=Nc1c(-c2c(O)[nH]c3c(I)cccc23)[nH]c2ccccc12
2 | 2.1 | 2.3 | 700 | CC(=O)O/N=C1\C(c2c(O)[nH]c3ccccc23)=Nc2ccccc21
3 | > 100 | > 100 | > 100000 | O=C1C(c2c(O)[nH]c3c(F)cccc23)=Nc2ccccc21
4 | 3 | 4.3 | 400 | CO/N=C1\C(c2c(O)[nH]c3ccccc23)=Nc2ccccc21
5 | 7 | 2 | 1000 | O=Nc1c(-c2c(O)[nH]c3c(F)cccc23)[nH]c2ccccc12
6 | 8 | > 100 | 900 | O=Nc1c(-c2c(O)[nH]c3c(Cl)cccc23)[nH]c2ccccc12
7 | > 100 | > 100 | > 100000 | O=C1C(c2c(O)[nH]c3c(Br)cccc23)=Nc2ccccc21
8 | > 100 | > 100 | > 100000 | CO/N=C1\C(=C2\C(=O)Nc3c(Br)cccc32)Nc2ccccc21
9 | > 100 | > 100 | > 100000 | CO/N=C1\C(=C2\C(=O)Nc3c(Cl)cccc32)Nc2ccccc21
10 | 8 | 20 | 1000 | CC(=O)O/N=C1\C(=C2\C(=O)Nc3c(F)cccc32)Nc2ccccc21
11 | > 100 | > 100 | > 100000 | CO/N=C1\C(=C2\C(=O)Nc3c(I)cccc32)Nc2ccccc21
12 | 4.6 | – | 700 | O=Nc1c(-c2c(O)[nH]c3c(Br)cccc23)[nH]c2ccccc12
13 | > 100 | > 100 | > 100000 | O=C1C(c2c(O)[nH]c3c(Cl)cccc23)=Nc2ccccc21
14 | > 100 | > 100 | > 100000 | O=C1C(c2c(O)[nH]c3c(I)cccc23)=Nc2ccccc21
15 | > 100 | > 100 | 28000 | CC(=O)O/N=C1\C(=C2\C(=O)Nc3c(I)cccc32)Nc2ccccc21
16 | 20 | > 100 | 4500 | CC(=O)O/N=C1\C(=C2\C(=O)Nc3c(Br)cccc32)Nc2ccccc21
17 | > 100 | > 100 | > 100000 | CC(=O)O/N=C1\C(=C2\C(=O)Nc3c(Cl)cccc32)Nc2ccccc21
18 | > 100 | > 100 | > 100000 | CO/N=C1\C(=C2\C(=O)Nc3c(F)cccc32)Nc2ccccc21
19 | 0.9 | – | 200 | O=C1Nc2cc(Br)ccc2/C1=C1/Nc2ccccc2/C1=N\O [6BIO]
20 | 2.3 | 4 | 300 | O=Nc1c(-c2c(O)[nH]c3ccccc23)[nH]c2ccccc12 [INDIRUBIN-3-MONOXIME]
